Here are results for 30 molecules from ChEMBL document CHEMBL4831547, “DNDI-6148: A Novel Benzoxaborole Preclinical Candidate for the Treatment of Visceral Leishmaniasis” (J Med Chem, 2021).

The nature of data set [1]: Selectivity index, ratio of CC50 for human MRC5 cells to EC50 for Leishmania infantum MHOM/MA(BE)/67/ITMAP263. In kind it is toxicity. Conditions: read-out: Ratio CC50/EC50.
A short description of data set [2]: Drug metabolism in human assessed as M12 metabolite formation. In kind it is ADME.
A short description of data set [3]: Drug metabolism in hamster assessed as M12 metabolite formation. In kind it is ADME, Mesocricetus auratus.
The nature of data set [4]: Drug metabolism in mouse assessed as M12 metabolite formation. In kind it is ADME.
The nature of data set [5]: Drug metabolism in rat assessed as M12 metabolite formation. In kind it is ADME.
Data set [6] is described as follows: Drug metabolism in dog assessed as M12 metabolite formation. In kind it is ADME, Canis lupus familiaris.
Data set [7] can be described thus: Drug metabolism in Sprague-Dawley rat liver microsomes at 10 uM incubated for 60 mins by LC-UV/MS analysis. In kind it is ADME, Microsome. Conditions: 1 h. Summed up: (§1)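 Incubated at 10 μM with liver microsomes (1 mg/mL) from Beagle dog or Sprague-Dawley rat for 60 min. Reactions were stopped by precipitation with formic acid/acetonitrile, and metabolites were identified by LC-UV-MSn (n = 1–2).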

Data set [8] can be described thus: Toxicity in Sprague-Dawley rat at 50 mg/kg administered daily for 14 days. In kind it is organism-based. Conditions: in vivo, 336 h, time 14 day. Summed up: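 Exploratory 14-day toxicology study with daily dosing in male and female Sprague-Dawley rats.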
Data set [9] in a line: Genotoxicity in Salmonella typhimurium TA100 over 1 to 1000 ug in presence of S9 fraction by Ames test. In kind it is toxicity, subcellular. The note with it: salmonella enterica subsp. enterica serovar typhimurium, dose 1-1000 µg. The essentials: (§2)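 Mini-Ames reverse mutation screen in S. typhimurium TA98 and TA100, run with and without induced rat liver S9. Doses were 1.5, 4, 10, 25, 64, 160, 400 and 1000 μg per well. Positive controls were 2-aminoanthracene, 2-nitrofluorene and sodium azide; DMSO was the negative control.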

The nature of data set [10]: Drug metabolism in human liver microsomes at 10 uM incubated for 60 mins by LC-UV/MS analysis. In kind it is ADME, Microsome. Conditions: 1 h.
A short description of data set [11]: Permeability of compound in dog MDCK-MDR1 cells at 2 uM after 150 min by LC-MS/MS analysis. In kind it is ADME, cell-based, Canis lupus familiaris. Conditions: mdck-mdr1, 2.5 h. The essentials: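 Bidirectional MDCK-MDR1 monolayer permeability. A→B and B→A transport was measured in triplicate over 150 min at 37 °C, 5% CO2, and quantified by LC-MS/MS as analyte/internal standard peak-area ratio.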

The nature of data set [12]: Genotoxicity in Salmonella typhimurium TA100 over 1 to 1000 ug in absence of S9 fraction by Ames test. Conditions: salmonella enterica subsp. enterica serovar typhimurium, dose 1-1000 µg. In kind it is toxicity. The essentials:
as §2

Data set [13] is described as follows: Drug metabolism in dog liver microsomes at 10 uM incubated for 60 mins by LC-UV/MS analysis. The note with it: 1 h. In kind it is ADME, Canis lupus familiaris, Microsome. Summed up: as §1
Data set [14] can be described thus: Genotoxicity in Salmonella typhimurium TA98 over 1 to 1000 ug in presence of S9 fraction by Ames test. Conditions: salmonella enterica subsp. enterica serovar typhimurium, dose 1-1000 µg. In kind it is toxicity, subcellular. Summed up:
as §2

Data set [15] is described as follows: Genotoxicity in Salmonella typhimurium TA98 over 1 to 1000 ug in absence of S9 fraction by Ames test. In kind it is toxicity. Conditions: salmonella enterica subsp. enterica serovar typhimurium, dose 1-1000 µg. Summed up:
as §2

A short description of data set [16]: Clearance in human. In kind it is ADME.

Turning to `O=C(Nc1ccc2c(c1)B(O)OC2)c1ccc(F)cc1C(F)(F)F`, in [1], the selectivity ratio is > 24.

Turning to `O=C(Nc1ccc2c(c1)B(O)OC2)c1cn(-c2ccccn2)nn1`, the selectivity ratio in [1] came out at 30.

For `Cc1c(C(=O)Nc2ccc3c(c2)B(O)OC3)cnn1CCC(F)(F)F`, in data set [1], the selectivity ratio was > 5.

As for `Cc1nn(-c2ccccn2)cc1C(=O)Nc1ccc2c(c1)B(O)OC2`, the selectivity ratio in data set [1] is > 11.

As for `O=C(Nc1ccc2c(c1)B(O)OC2)c1cn(-c2ccc(Cl)cc2)nc1C(F)(F)F`, the selectivity ratio in [1] worked out at 2.

On to `Cn1nc(C(=O)Nc2ccc3c(c2)B(O)OC3)cc1-c1ccccn1`, for which, in data set [1], the selectivity ratio stood at 31.

For `Cc1cccc(-n2ncc(C(=O)Nc3ccc4c(c3)B(O)OC4)c2C)n1`, in [1], the selectivity ratio was 25.

For `O=C(Nc1ccc2c(c1)B(O)OC2)c1nnc(-c2ccccn2)o1`, in data set [1], the selectivity ratio is > 32.

Consider `COc1cccc(-n2ncc(C(=O)Nc3ccc4c(c3)B(O)OC4)c2C)n1`, for which the selectivity ratio in [1] stood at 31.

As to `O=C(Nc1ccc2c(c1)B(O)OC2)c1cn(C2CCOCC2)nc1C(F)(F)F`, in [1], the selectivity ratio was > 21.

On to `O=C(Nc1ccc2c(c1)B(O)OC2)c1cc(-c2ccccn2)n[nH]1`, for which, in data set [1], the selectivity ratio was 8.

Regarding `Cn1nc(-c2ccccn2)cc1C(=O)Nc1ccc2c(c1)B(O)OC2`, the selectivity ratio in data set [1] was > 2.

For the molecule `O=C(Nc1ccc2c(c1)B(O)OC2)c1cn(CC(F)(F)F)nc1C(F)(F)F`, the selectivity ratio in data set [1] is > 40.

For `O=C(Nc1ccc2c(c1)B(O)OC2)c1cn(-c2ccccn2)nc1C(F)(F)F`, in data set [1], the selectivity ratio came out at 1.6.

With `Cc1c(C(=O)Nc2ccc3c(c2)B(O)OC3)cnn1-c1ccccn1`, the selectivity ratio in [1] was 15.

As for `O=C(Nc1ccc2c(c1)B(O)OC2)c1cn(CCC(F)(F)F)nc1C(F)(F)F`, the selectivity ratio in data set [1] was 38.

With `Cc1cccc(-n2nnc(C(=O)Nc3ccc4c(c3)B(O)OC4)c2C)n1`, in data set [1], the selectivity ratio is > 10.

For `COc1cccc(-n2nnc(C(=O)Nc3ccc4c(c3)B(O)OC4)c2C)n1`, the selectivity ratio in data set [1] is > 80.

As to `Cc1c(-c2ccccn2)coc1C(=O)Nc1ccc2c(c1)B(O)OC2`, the Drug metabolism entry in data set [2], in [3], in data set [4], in data set [5] and in [6] was “Metabolite_Detected” in each case. The selectivity ratio in data set [1] is 37.

Consider `Cc1c(C(=O)Nc2ccc3c(c2)B(O)OC3)nnn1-c1cccnc1`, for which, in data set [1], the selectivity ratio is > 1.8.

In the case of `Cc1c(C(=O)Nc2ccc3c(c2)B(O)OC3)nnn1-c1ccccc1`, the selectivity ratio in data set [1] was > 1.7.

For the molecule `O=C(Nc1ccc2c(c1)B(O)OC2)c1cn(C2CCC2)nc1C(F)(F)F`, in data set [1], the selectivity ratio came out at 53.

For the molecule `O=C(Nc1ccc2c(c1)B(O)OC2)c1cn(C(F)(F)F)nc1C(F)(F)F`, the selectivity ratio in data set [1] is > 31.

As to `Cc1nn(C2CCC2)cc1C(=O)Nc1ccc2c(c1)B(O)OC2`, the selectivity ratio in [1] was > 4.

Consider `COc1ccccc1-n1cc(C(=O)Nc2ccc3c(c2)B(O)OC3)c(C)n1`, for which, in data set [1], the selectivity ratio was 7.3.

Turning to `Cc1oc(C(=O)Nc2ccc3c(c2)B(O)OC3)cc1-c1ccccn1`, the selectivity ratio in [1] is 18.

Regarding `Cc1c(-c2ccccn2)csc1C(=O)Nc1ccc2c(c1)B(O)OC2`, the selectivity ratio in [1] was determined as 4.

`Cc1c(C(=O)Nc2ccc3c(c2)B(O)OC3)nnn1-c1ccccn1`: the Drug metabolism entry in [7], in data set [10] and in data set [13] was “Metabolite_Notdetected” in each case. For the same molecule, the Activity entry in data set [8], in data set [9], in [12], in [14] and in data set [15] was “Non-Toxic” each time. Further, the permeability result in [11] is reported as “Permeable”. Besides, the selectivity ratio in data set [1] is > 39. This molecule gave a clearance in data set [16] of 1 mL/min/kg.

Consider `Cc1nn(CCC(F)(F)F)cc1C(=O)Nc1ccc2c(c1)B(O)OC2`, for which the selectivity ratio in data set [1] is > 11.

As to `CCCCCCCCCCCCCCCCOP(=O)([O-])OCC[N+](C)(C)C` [MILTEFOSINE], the selectivity ratio in data set [1] is > 6.2.
